Hits are enriched below; roughly 2.1% of the tested compounds scored in any of these assays.
APJ antagonist – antagonists of human APJ apelin receptor | CHO-K1 APJ beta-arrestin complementation, luminescence | inhibition, % at 20 µM | actives 0.32% (n = 330,000) | AID 2521;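 active means inhibition above about 40% at 20 µM, limit read from the data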;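 further: cells challenged with 10 nM apelin-13 agonist together with compound; plate controls were apelin-13 plus DMSO wells for no effect and DMSO wells lacking apelin-13 for full effect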
Target sequence (P35414 whole entry, looked up): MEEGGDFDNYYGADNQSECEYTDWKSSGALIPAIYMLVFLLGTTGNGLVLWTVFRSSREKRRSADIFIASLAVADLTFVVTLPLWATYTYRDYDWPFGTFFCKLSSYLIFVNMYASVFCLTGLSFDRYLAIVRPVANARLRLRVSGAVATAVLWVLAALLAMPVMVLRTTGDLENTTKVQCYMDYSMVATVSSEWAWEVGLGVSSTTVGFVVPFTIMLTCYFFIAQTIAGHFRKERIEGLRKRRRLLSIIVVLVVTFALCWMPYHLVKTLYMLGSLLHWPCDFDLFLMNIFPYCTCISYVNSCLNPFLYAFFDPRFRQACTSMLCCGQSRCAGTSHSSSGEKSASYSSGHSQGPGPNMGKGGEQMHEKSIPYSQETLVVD
EBI2 antag – antagonists of human EBI2 receptor; P32249; EBI2 beta-arrestin recruitment, luminescence, 7a,25-OHC stimulated; inhibition, % at 5 µM; actives 0.81% (n = 360,000); AID 651636; in the data active means inhibition above about 38%;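 further: enzyme fragment complementation signal reports receptor beta-arrestin coupling in cells; 0% = agonist plus DMSO wells and 100% = wells without agonist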
m5-HT2A agonist – activates the mouse 5-HT2A serotonin receptor | CHO-K1 mHTR2A beta-arrestin complementation, luminescence; percent of 30 µM serotonin response | AID 624169 | actives 0.66% (n = 360,000) | activation, % at 7.6 µM;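 active means activation above a run cutoff, the mean activation of all tested compounds plus 3 SD, cut at about 14% in these data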;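 further: 0% = plate median of compound wells and 100% = 30 µM serotonin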
APJ agonist – agonists of human APJ apelin receptor; CHO-K1 APJ PathHunter beta-arrestin, luminescence; 0% DMSO wells, 100% apelin; P35414; actives 0.11% (n = 330,000); activation, % at 20 µM;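 active means activation more than six SD over the plate average, tested at 20 µM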;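 further: 0% = DMSO alone and 100% = apelin-13 at 10 nM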
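Assay system: CHO-K1 APJ beta-arrestin complementation cell line / Compound: single test compound dose, 20 µM final, 1% DMSO / Times: overnight seeding, 90 min compound at 25 °C, 1 h detection / Technique: beta-gal luminescence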
CXCR6 inh – blocks human CXCR6 beta-arrestin recruitment | O00574 | CHO-K1 PathHunter CXCR6 beta-arrestin, luminescence | inhibition, % at 20 µM | actives 0.36% (n = 360,000) | AID 602244; in the data active means inhibition above about 34%, passing the limit was not always enough;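 further: antagonist mode with CXCL16 agonist at 10 nM final; 0% = 10 nM CXCL16 with DMSO and 100% = unstimulated wells without agonist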
CCR6 antagonist – CCR6 (human) receptor antagonism. P51684. CHO-K1 CCR6 PathHunter beta-arrestin, luminescence, CCL20-stimulated. inhibition, % at 20 µM. actives 0.49% (n = 340,000);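 active means compounds whose inhibition of the agonist-driven luminescence signal at 20 µM reaches about 50%, limit read from the data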;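 further: cells stimulated with CCL20 at 14 nM final; plate controls were DMSO with CCL20 for no effect and DMSO without agonist for full effect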
EBI2 antag conf – EBI2 (human) antagonism, single concentration confirmation | EBI2 beta-arrestin luminescence, 7a,25-OHC antagonism | AID 651997 | shares compounds with EBI2 antag | inhibition, % at 5 µM | actives 29% (n = 2,400);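 active means inhibition of at least 50%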
EBI2 agonist – EBI2 agonism counter-screen | AID 652000 | EBI2-expressing cells, agonist mode, luminescence, 60 min; 0% vehicle, 100% 7α,25-dihydroxycholesterol control | shares compounds with EBI2 antag | activation, % at 5 µM | 2,400 tested, under 10 active;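 active means activation of at least 50%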
bGal counter – beta-galactosidase inhibition counter-screen. shares compounds with EBI2 antag. purified beta-galactosidase, luminescent Galacton Star, 15 min. inhibition, % at 5 µM. actives 1% (n = 2,400). AID 652176;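 active means replicate-average signal at least 3 plate SD below neutral wells, shown as high inhibition, flagging enzyme-inhibiting false positives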;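 further: 0% = DMSO wells with enzyme and 100% = wells lacking enzyme; higher means stronger loss of beta-gal luminescence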
Numbers without * were called inactive.

For CCOc1ncccc1C(=O)Nc1ccc(C(=O)Nc2ccc(OC)cc2)cc1 the results were APJ antagonist 4, EBI2 antag 57*, m5-HT2A agonist -4, APJ agonist -7, CXCR6 inh 17, CCR6 antagonist 4, EBI2 antag conf 31, EBI2 agonist 2 and bGal counter 1.
Screening NNC(=S)Nc1ccc(S(=O)(=O)N2CCCCC2)cc1 returned APJ antagonist 8, EBI2 antag 44*, m5-HT2A agonist 3, APJ agonist 1, CXCR6 inh -10, CCR6 antagonist 2, EBI2 antag conf 38, EBI2 agonist 1 and bGal counter 6.
For COc1ccc(-n2c(Cc3cccn3C)nnc2SCC(=O)Nc2ccc(C)c(Cl)c2)cc1 the results were APJ antagonist 1, EBI2 antag 47*, m5-HT2A agonist -1, APJ agonist -4, CXCR6 inh -11, CCR6 antagonist 20, EBI2 antag conf 23, EBI2 agonist -1 and bGal counter 11.
Screening O=C(/C=C/c1ccc(OCc2ccccc2)c(OCc2ccccc2)c1)c1cccnc1 returned APJ antagonist -14, EBI2 antag 46*, m5-HT2A agonist -5, APJ agonist 2, CXCR6 inh -3, CCR6 antagonist -11, EBI2 antag conf 31, EBI2 agonist 0 and bGal counter 6.
Screening CCCCn1c2ccc(F)cc2c2nnc(SCCN3CCCCC3)nc21 returned APJ antagonist 6, EBI2 antag 57*, m5-HT2A agonist -10, APJ agonist -2, CXCR6 inh 8, CCR6 antagonist 6, EBI2 antag conf 33, EBI2 agonist 0 and bGal counter 11.
Screening Cc1ccc(C2CCN(C(=O)Nc3ccccc3)C2)cc1 (centres undefined) returned APJ antagonist 4, EBI2 antag 60*, m5-HT2A agonist -4, APJ agonist -2, CXCR6 inh 0, CCR6 antagonist 3, EBI2 antag conf 47, EBI2 agonist -1 and bGal counter 7.
For OCCCNCc1ccc(Cl)cc1Cl the results were APJ antagonist -16, EBI2 antag 1, m5-HT2A agonist 2, APJ agonist 2, CXCR6 inh -7 and CCR6 antagonist -5.
Screening COc1ccc2oc(C(=O)N3CCN(S(=O)(=O)c4c(C)c(C)cc(C)c4C)CC3)c(C)c2c1 returned EBI2 antag 80*, m5-HT2A agonist -6, CXCR6 inh 17, CCR6 antagonist 12, EBI2 antag conf 53*, EBI2 agonist 1 and bGal counter -17.
`O=C(Nc1ccc(Oc2ccccc2)nc1)C1CCCCN1Cc1cccc(O)c1` (centres undefined) gave APJ antagonist -18, EBI2 antag 93*, m5-HT2A agonist -6, APJ agonist -4, CXCR6 inh 0, CCR6 antagonist 6, EBI2 antag conf 74*, EBI2 agonist 0 and bGal counter 7.
`N/C(=N\OC(=O)CCCc1ccccc1)c1cccc([N+](=O)[O-])c1` gave APJ antagonist -17, EBI2 antag 3, m5-HT2A agonist -3, APJ agonist 14, CXCR6 inh -13 and CCR6 antagonist -4.
Screening COc1ccc(CC(=O)NCc2ccccn2)cc1OC returned APJ antagonist 2, EBI2 antag -6, m5-HT2A agonist -1, APJ agonist -3, CXCR6 inh -6 and CCR6 antagonist 7.
For O=c1[nH]nc(-c2ccc(NCCCO)c([N+](=O)[O-])c2)c2ccccc12 the results were APJ antagonist 23, EBI2 antag 3, m5-HT2A agonist -5, APJ agonist -3, CXCR6 inh 9 and CCR6 antagonist 19.
Screening CC(CC(=O)Nc1nccs1)c1ccccc1 (centres undefined) returned APJ antagonist 7, EBI2 antag -7, m5-HT2A agonist -1, APJ agonist 1, CXCR6 inh 11 and CCR6 antagonist -2.
Screening CC1(C)C(c2ccccc2)=NC(c2ccccc2)N1O (centres undefined) returned APJ antagonist 8, EBI2 antag -1, m5-HT2A agonist 0, APJ agonist -3, CXCR6 inh 14 and CCR6 antagonist 40.
`CCOc1ccc(NC(=S)Nc2ccccc2C2(C)CC2)cc1` gave APJ antagonist 7, EBI2 antag 60*, m5-HT2A agonist 3, APJ agonist -1, CXCR6 inh 1, CCR6 antagonist 22, EBI2 antag conf 20, EBI2 agonist 2 and bGal counter 4.
`FCCCOc1ccc(/C=N/OCc2ccc(Cl)cc2)cc1` gave APJ antagonist 13, EBI2 antag 60*, m5-HT2A agonist -2, APJ agonist 0, CXCR6 inh 4, CCR6 antagonist 24, EBI2 antag conf 23, EBI2 agonist 1 and bGal counter 3.
For CCOC(=O)CNC(=O)c1cc(OC)cc(OC)c1 the results were APJ antagonist 4, EBI2 antag -2, m5-HT2A agonist 6, APJ agonist -1, CXCR6 inh -7 and CCR6 antagonist 1.
For COc1ccc(NC(=O)C(CC(=O)O)Cc2ccccc2)cc1 (centres undefined) the results were APJ antagonist 10, EBI2 antag 2, m5-HT2A agonist 0, APJ agonist -2, CXCR6 inh 2 and CCR6 antagonist -4.
Screening C[C@H]1CN([C@@H](C)CO)S(=O)(=O)c2ccc(-c3ccccc3)cc2O[C@H]1CN(C)C(=O)C1CCC1 returned EBI2 antag 7, m5-HT2A agonist 3 and CXCR6 inh -13.
Screening COc1ccccc1N1CCN(C(=O)c2cc(-c3ccc(Cl)cc3)on2)CC1 returned APJ antagonist -15, EBI2 antag 58*, m5-HT2A agonist 1, APJ agonist -3, CXCR6 inh 8, CCR6 antagonist 0, EBI2 antag conf 41, EBI2 agonist 0 and bGal counter 4.
`CC(C)c1ccccc1OCCNC(=O)c1cncc(Br)c1` gave APJ antagonist -21, EBI2 antag 47*, m5-HT2A agonist 0, APJ agonist -3, CXCR6 inh -1, CCR6 antagonist 9, EBI2 antag conf 16, EBI2 agonist -2 and bGal counter -7.
`Cc1ccccc1C(=O)NC(=S)Nc1ccc(S(=O)(=O)N2CCOCC2)cc1` gave APJ antagonist 10, EBI2 antag 3, m5-HT2A agonist 0, APJ agonist -4, CXCR6 inh 32 and CCR6 antagonist 35.
`Cc1ccc(C(=O)NNC(=O)CSc2nnc(-c3ccncc3)n2-c2ccc(C)cc2)cc1` gave APJ antagonist 0, EBI2 antag 52*, m5-HT2A agonist 1, APJ agonist -1, CXCR6 inh -1, EBI2 antag conf 11, EBI2 agonist 0 and bGal counter 5.
